How the values were obtained:
Type in all cases: functional
Candida albicans [1] = experiment: Antimicrobial activity against Candida albicans isolate R after 48 hrs by microdilution method
Procedure, shortened: (§1)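 Broth microdilution in microtiter plates, read spectrophotometrically at 490 nm. MIC taken as the lowest drug dilution giving 50% growth inhibition. C. krusei […] run as control in each run. Read at 24 h and 48 h; trailing growth noted at 48 h.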

Candida albicans [2] = experiment: Antimicrobial activity against Candida albicans isolate R after 24 hrs by microdilution method; procedure, shortened: as §1
Candida albicans [3] = experiment: Antimicrobial activity against Candida albicans isolate C after 24 hrs by microdilution method; procedure, shortened: as §1
Candida albicans [4] = experiment: Antimicrobial activity against Candida albicans isolate C after 48 hrs by EUCAST microdilution method
Procedure, shortened: (§2)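 EUCAST broth microdilution, plates read spectrophotometrically at 490 nm. MIC is the lowest dilution giving 50% growth inhibition. C. krusei […] control included in each run.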

Candida albicans [5] = experiment: Antimicrobial activity against Candida albicans isolate R after 48 hrs by EUCAST microdilution method; procedure, shortened: as §2
Candida albicans [6] = experiment: Antimicrobial activity against Candida albicans isolate C after 48 hrs by microdilution method; procedure, shortened: as §1

SMILES	MIC (Candida albicans [1])	MIC (Candida albicans [2])	MIC (Candida albicans [3])	MIC (Candida albicans [4])	MIC (Candida albicans [5])	MIC (Candida albicans [6])
CCC(C)n1ncn(-c2ccc(N3CCN(c4ccc(OCC5COC(Cn6cncn6)(c6ccc(Cl)cc6Cl)O5)cc4)CC3)cc2)c1=O (stereo not drawn) [ITRACONAZOLE]	≤ 0.03 µg/mL	≤ 0.03 µg/mL	≤ 0.03 µg/mL	≤ 0.03 µg/mL	≤ 0.03 µg/mL	≤ 0.03 µg/mL
CC[C@@H]([C@H](C)O)n1ncn(-c2ccc(N3CCN(c4ccc(OC[C@@H]5CO[C@@](Cn6cncn6)(c6ccc(F)cc6F)C5)cc4)CC3)cc2)c1=O [POSACONAZOLE]	≤ 0.03 µg/mL	≤ 0.03 µg/mL	≤ 0.03 µg/mL	≤ 0.03 µg/mL	≤ 0.03 µg/mL	≤ 0.03 µg/mL
C[C@@H](c1ncncc1F)[C@](O)(Cn1cncn1)c1ccc(F)cc1F [VORICONAZOLE]	≤ 0.03 µg/mL	≤ 0.03 µg/mL	≤ 0.03 µg/mL	≤ 0.125 µg/mL	≤ 0.03 µg/mL	≤ 0.03 µg/mL
